Data: ChEMBL document CHEMBL1138291, “Structure-activity studies of novel cyanoguanidine ATP-sensitive potassium channel openers for the treatment of overactive bladder” (J Med Chem, 2007)
Values belong to the compound of their own block, whether it stands above or below them.

Columns and labels:
[1] = Activity at Kir6.2 channel in Landrace pig bladder detrusor assessed as relaxation of electrically stimulated contraction; design: species or system Sus scrofa
[2] = Half life in dog at 100 nmol/kg, po; assay type: ADME, organism-based, Canis lupus familiaris; conditions: in vivo
[3] = Half life in dog at 100 nmol/kg, iv; assay type: ADME, organism-based, Canis lupus familiaris; conditions: in vivo
[4] = Tmax in dog at 100 nmol/kg, po; assay type: ADME, organism-based, Canis lupus familiaris; conditions: in vivo
[5] = Plasma clearance in dog at 100 nmol/kg, iv; assay type: ADME, organism-based, Canis lupus familiaris
[6] = Oral bioavailability in dog at 100 nmol/kg, po; assay type: ADME, organism-based, Canis lupus familiaris; conditions: in vivo
[7] = Tmax in dog at 10 nmol/kg, po; assay type: ADME, organism-based, Canis lupus familiaris; conditions: in vivo
[8] = Plasma clearance in dog at 10 nmol/kg, iv; assay type: ADME, organism-based, Canis lupus familiaris
[9] = Oral bioavailability in dog at 10 nmol/kg, po; assay type: ADME, organism-based, Canis lupus familiaris; conditions: in vivo
[10] = Half life in dog at 10 nmol/kg, po; assay type: ADME, organism-based, Canis lupus familiaris; conditions: in vivo
[11] = Half life in dog at 10 nmol/kg, iv; assay type: ADME, organism-based, Canis lupus familiaris; conditions: in vivo
Sus scrofa [12] = assay: Reduction of unstable spontaneous bladder contractions in Landrace/Yorkshire pig bladder instability model at 1 mg/kg, iv; assay type: functional; design: scale not given: the % may be the effect or the level left
Sus scrofa [13] = assay: Reduction of blood pressure in pig at 0.3 mg/kg, iv; assay type: functional; design: scale not given: the % may be the effect or the level left
Method in brief: (§1)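 Conscious obstructed, telemetered pigs held in restraint cage with 20 gauge venous catheters in both ears for dosing and blood sampling; mean arterial pressure recorded, averaged over post-dose period as percent change from baseline.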

Sus scrofa [14] = species on record: Sus scrofa; assay: Inhibition of unstable spontaneous bladder contractions in Landrace/Yorkshire pig bladder instability model; assay type: functional, organism-based
Sus scrofa [15] = assay: Reduction of blood pressure in pig at 1 mg/kg, iv; assay type: functional; design: scale not given: the % may be the effect or the level left; method in brief: as §1
Portal vein = assay: Effect on rat portal vein; assay type: functional, tissue-based
Sus scrofa [16] = assay: Reduction of unstable spontaneous bladder contractions in Landrace/Yorkshire pig bladder instability model at 0.3 mg/kg, iv; assay type: functional; design: scale not given: the % may be the effect or the level left

Log EC50 [1]: -5.44
SMILES: CC(Cl)(Cl)C(NC(=O)c1cc(Cl)cc(Cl)c1)N/C(=N/C#N)Nc1ccc(Cl)nc1 (stereo unspecified)

Log EC50 [1]: -6.16
SMILES: CC(Cl)(Cl)C(NC(=O)c1ccc(Cl)cc1)N/C(=N/C#N)Nc1cccnc1Cl (stereo unspecified)

Log EC50 [1]: -5.42
SMILES: Cc1cccc(C(=O)NC(N/C(=N/C#N)Nc2ccc(Cl)nc2)C(C)(Cl)Cl)c1 (stereo unspecified)

Log EC50 [1]: -5.87
SMILES: CC(Cl)(Cl)C(NC(=O)c1ccc(Cl)cc1)N/C(=N/C#N)Nc1ccc(F)nc1 (stereo unspecified)

Log EC50 [1]: -5.94
SMILES: Cc1cccc(C(=O)NC(N/C(=N/C#N)Nc2ccc(C(F)(F)F)nc2)C(C)(Cl)Cl)c1 (stereo unspecified)

Log EC50 [1]: -6.02
SMILES: CC(Cl)(Cl)C(NC(=O)c1ccc(F)cc1)N/C(=N/C#N)Nc1ccc(C(F)(F)F)nc1 (stereo unspecified)

half-life [2]: 6.9 h | half-life [3]: 5.5 h | Tmax [4]: 0.7 h | clearance [5]: 1 mL/min/kg | bioavailability [6]: 100% | Log EC50 [1]: -5.54
SMILES: CC(Cl)(Cl)C(NC(=O)c1cc(F)cc(F)c1)N/C(=N/C#N)Nc1ccc(C(F)(F)F)nc1 (stereo unspecified)

Log EC50 [1]: -5.15
SMILES: Cc1ccc(C(=O)NC(N/C(=N/C#N)Nc2ccc(C(F)(F)F)nc2)C(C)(Cl)Cl)cc1 (stereo unspecified)

Log EC50 [1]: -5.98
SMILES: CC(Cl)(Cl)C(NC(=O)c1ccc(Cl)cc1)N/C(=N/C#N)Nc1ccccc1F (stereo unspecified)

Log EC50 [1]: -5.65
SMILES: CC(Cl)(Cl)C(NC(=O)c1ccc(C(F)(F)F)cc1)N/C(=N/C#N)Nc1ccc(C(F)(F)F)nc1 (stereo unspecified)

Tmax [7]: 0.4 h | clearance [8]: 11.2 mL/min/kg | bioavailability [9]: 43% | half-life [10]: 1.6 h | half-life [11]: 1.9 h
SMILES: CC(O)(C(=O)Nc1ccc(C(=O)c2ccccc2)cc1)C(F)(F)F (single isomer, unassigned) [ZD-6169]

Log EC50 [1]: -5.28
SMILES: CC(Cl)(Cl)C(NC(=O)c1cccc(Cl)c1)N/C(=N/C#N)Nc1ccc(C(F)(F)F)nc1 (stereo unspecified)

Log EC50 [1]: -5.71
SMILES: CC(Cl)(Cl)C(NC(=O)c1cccc(F)c1)N/C(=N/C#N)Nc1ccc(C(F)(F)F)nc1 (stereo unspecified)

Log EC50 [1]: -5.68
SMILES: CC(Cl)(Cl)C(NC(=O)c1cccc(F)c1)N/C(=N/C#N)Nc1ccc(Cl)nc1 (stereo unspecified)

Log EC50 [1]: -6.23
SMILES: CC(Cl)(Cl)C(NC(=O)c1ccc(Cl)cc1)N/C(=N/C#N)Nc1cncc(Br)c1 (stereo unspecified)

half-life [2]: 15 h | half-life [3]: 9.9 h | Tmax [4]: 0.4 h | clearance [5]: 2.17 mL/min/kg | bioavailability [6]: 100%
SMILES: CC(Cl)(Cl)C(NC(=O)c1ccc(Cl)cc1)NC(=NC#N)Nc1ccc(Cl)nc1 (stereo unspecified)

EC50 (Portal vein): 813 nM
SMILES: CC(Cl)(Cl)C(NC(=O)c1ccc(Cl)cc1)N/C(=N/C#N)Nc1ccc(Cl)nc1 (stereo unspecified)
Activity (Sus scrofa [12]): 90.7% | Activity (Sus scrofa [13]): 1.4% | Activity (Sus scrofa [14]): Dose-dependent effect | Activity (Sus scrofa [15]): 36% | Activity (Sus scrofa [16]): 19.7%

Log EC50 [1]: -5.7
SMILES: CC(Cl)(Cl)C(NC(=O)c1cc(Cl)cc(Cl)c1)N/C(=N/C#N)Nc1ccc(C(F)(F)F)nc1 (stereo unspecified)

Log EC50 [1]: -5.78
SMILES: CC(Cl)(Cl)C(NC(=O)c1ccc(Cl)cc1)N/C(=N/C#N)Nc1ccc(C(F)(F)F)nc1 (stereo unspecified)

Log EC50 [1]: -5.35
SMILES: CC(Cl)(Cl)C(NC(=O)c1cccc(Cl)c1)N/C(=N/C#N)Nc1ccc(Cl)nc1 (stereo unspecified)

Log EC50 [1]: -5.26
SMILES: CC(Cl)(Cl)[C@@H](NC(=O)c1ccc(Cl)cc1)N/C(=N/C#N)Nc1cccnc1

Log EC50 [1]: -6.6
SMILES: COc1ncccc1N/C(=N\C#N)NC(NC(=O)c1ccc(Cl)cc1)C(C)(Cl)Cl (stereo unspecified)

Log EC50 [1]: -5.44
SMILES: CC(Cl)(Cl)C(NC(=O)c1cccs1)N/C(=N/C#N)Nc1ccc(C(F)(F)F)nc1 (stereo unspecified)
